Consider three compounds from ChEMBL document CHEMBL1287725, “N-(8-(3-ethynylphenoxy)octyl-1-deoxynojirimycin suppresses growth and migration of human lung cancer cells” (Bioorg Med Chem Lett, 2010).

Activity calls are given as the source filed them. The rule behind the calls is not given here.

The subject of test [1] is A549. Briefly: Antiproliferative activity against human A549 cells after 72 hrs by MTT assay. The format is functional, cell-based. The settings on record: A549, 72 h. In a few lines: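 A549 cells (2.5 x 10^3/well) in F12K with 10% FBS, seeded overnight, then exposed to a range of doses for 72 h. MTT was added to a final 0.5 mg/ml for 3 h. Formazan was dissolved in DMSO and absorbance read. Triplicates, three experiments; IC50 given as mean of three experiments.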
Background: Tetrazolium assays rely on reduction of a dye to a coloured formazan, in cell work by metabolically active cells.

In test [2] the test system is A549. Briefly: Inhibition of human A549 cell migration at 100 uM after 24 hrs by wound-healing assay. The format is functional, cell-based. Put shortly: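 Confluent A549 monolayers (3 x 10^4 cells seeded overnight, F12K/10% FBS) were scratched with a 200 µl pipette tip and washed. They were incubated at 37 °C in 10% FBS F12K with or without compound, and migration into the wound was photographed at 0 and 24 h.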

The subject of test [3] is A549. Description: Effect on surface oligosaccharide expression in human A549 cells assessed as inhibition of binding of L-PHA-[…] to cell surface at 50 uM after 24 hrs by flow cytometry. The format is functional, cell-based. A general note: A flow cytometer gives signals particle by particle.
Test [4] has as its system A549. Description: Cell cycle arrest in human A549 cells assessed as accumulation at G1 phase at 50 uM after 24 hrs using propidium iodide staining by flow cytometry relative to control. In kind it is functional. Put shortly: (§1)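 A549 cells were seeded overnight in F12K/10% FBS, then treated 24 h. They were harvested with trypsin-EDTA, fixed in 70% ethanol at −20 °C for at least 2 h, and treated with RNase A 200 µg/ml at 25 °C for 30 min. Staining was with propidium iodide 50 µg/ml for 30 min at 4 °C. 10,000 nuclei per sample were scored by flow cytometry for G1, S and G2/M percentages. Triplicate, repeated three times.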

Test [5] concerns A549. Briefly: Cell cycle arrest in human A549 cells assessed as accumulation at G2/M phase at 50 uM after 24 hrs using propidium iodide staining by flow cytometry relative to control. In kind it is functional. In a few lines: as §1
For test [6], the system named is A549. Description: Cell cycle arrest in human A549 cells assessed as accumulation at S phase at 50 uM after 24 hrs using propidium iodide staining by flow cytometry relative to control. The format is functional. Put shortly: as §1
Test [7] relates to A549. Briefly: Induction of apoptosis in human A549 cells at 50 uM after 24 to 72 hrs using annexin V and propidium iodide staining by flow cytometry. In kind it is functional, cell-based. Put shortly:
(§2)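 A549 cells were seeded and, the next day, treated in complete medium at 0, 50 or 100 µM for 24, 48 and 72 h. Cells were collected and washed twice with DPBS, then stained with an annexin V-FITC/propidium iodide kit. Annexin V-positive cells were quantified by flow cytometry. Triplicate, repeated three times.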

Test [8] has as its system A549. Briefly: Induction of apoptosis in human A549 cells at 100 uM after 24 to 72 hrs using annexin V and propidium iodide staining by flow cytometry. In kind it is functional, cell-based. In a few lines: as §2
Test [9] has as its system A549. Briefly: Induction of apoptosis in human A549 cells assessed as increased mitochondrial membrane depolarization at 100 uM after 48 hrs using JC-1 dye by flow cytometry. In kind it is functional, cell-based. In a few lines:
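After 48 h exposure, A549 cells were harvested and stained with JC-1. The red-to-green fluorescence shift (green/red ratio) was measured by flow cytometry as mitochondrial depolarisation. Mean ± SD, n=3.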

Test [10] concerns A549. Description: Inhibition of human A549 cell migration assessed as prevention of actin stress fibre formation at 100 uM after 24 hrs by TRITC-phalloidin staining. The format is functional, cell-based. In a few lines:
(§3)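 A549 cells on glass coverslips were seeded overnight, then exposed 24 h. They were fixed with 4% paraformaldehyde, permeabilised with 0.1% Triton X-100, blocked with 1% BSA, and stained 60 min with TRITC-phalloidin for F-actin. Stress fibres were examined by confocal microscopy (100x oil). Repeated three times.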

Test [11] deals with A549. Briefly: Inhibition of human A549 cell migration assessed as disruption of actin assembly at 100 uM after 24 hrs by TRITC-phalloidin staining. In kind it is functional, cell-based. Put shortly:
as §3

Test [12] deals with A549. Description: Cell cycle arrest in human A549 cells assessed as accumulation at G1 phase at 100 uM after 24 hrs using propidium iodide staining by flow cytometry relative to control. In kind it is functional. In a few lines:
as §1

The test system of test [13] is A549. Description: Cell cycle arrest in human A549 cells assessed as accumulation at G2/M phase at 100 uM after 24 hrs using propidium iodide staining by flow cytometry relative to control. The format is functional. Put shortly: as §1
For test [14], the system named is A549. Description: Cell cycle arrest in human A549 cells assessed as accumulation at S phase at 100 uM after 24 hrs using propidium iodide staining by flow cytometry relative to control. The format is functional. In a few lines:
as §1

As usually defined, the IC50 is the concentration at which inhibition is half-maximal. A higher IC50 goes with a need for much substance. Regarding `C#Cc1cccc(OC)c1`, the half-inhibitory concentration (IC50) in test [1] is over 1000 µM. For the same compound, the inhibition entry in [2] is “inactive”.

`OC[C@H]1NC[C@H](O)[C@@H](O)[C@@H]1O` [DUVOGLUSTAT]: in test [3], the inhibition result was “Active”. In test [1], the IC50 is over 1000 µM. Further, the inhibition result in test [2] was “inactive”.

`C#Cc1cccc(OCCCCCCCCN2C[C@H](O)[C@@H](O)[C@H](O)[C@H]2CO)c1`: the inhibition entry in test [3], in test [2], in test [10] and in test [11] was “Active” throughout. For the same compound, the IC50 in test [1] was 51.2 µM. Besides, the Activity in test [4] is 77.69%; in test [5] it was 9.97%; in test [6], 13.93%; in [12], 89.1%; in test [13], 5.44%; in [14], 4.85%. Besides, the outcome in test [7], in [8] and in [9] was Active.
